In ChEMBL document CHEMBL3822410, “Novel substituted isoxazole FXR agonists with cyclopropyl, hydroxycyclobutyl and hydroxyazetidinyl linkers: Understanding and improving key determinants of pharmacological properties” (Bioorg Med Chem Lett, 2016):
pEC50: −log10 of the molar value. Values after ≈ are worked out from the molar mass of the structure shown. Active and inactive are the calls of the source. The rule behind the calls is not given here.

Tests used:
Bile acid receptor [1] = molecular target: T1, Bile acid receptor (Homo sapiens, UniProt Q96RI1); assay: Agonist activity at GST-tagged FXR LBD (187 to 472 residues) (unknown origin) assessed as FXR interaction with b-CPSSHSSLTERHKILHRLLQEGSPS-COOH by FRET assay
T1 sequence (Q96RI1 whole entry): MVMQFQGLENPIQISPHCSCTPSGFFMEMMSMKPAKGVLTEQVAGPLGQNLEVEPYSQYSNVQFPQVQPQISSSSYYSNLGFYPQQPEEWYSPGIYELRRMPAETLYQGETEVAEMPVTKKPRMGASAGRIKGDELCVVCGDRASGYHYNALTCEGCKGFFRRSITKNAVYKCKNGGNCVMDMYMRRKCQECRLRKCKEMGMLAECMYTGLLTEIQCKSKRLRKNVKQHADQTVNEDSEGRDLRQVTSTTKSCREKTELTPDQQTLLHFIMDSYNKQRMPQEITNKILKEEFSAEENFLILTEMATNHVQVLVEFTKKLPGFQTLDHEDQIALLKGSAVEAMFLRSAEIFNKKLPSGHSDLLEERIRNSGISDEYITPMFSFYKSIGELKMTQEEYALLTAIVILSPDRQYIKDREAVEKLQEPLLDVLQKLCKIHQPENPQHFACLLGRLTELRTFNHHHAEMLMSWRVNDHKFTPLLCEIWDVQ

[2] = molecular target: T2, Bile acid receptor (Homo sapiens) (UniProt Q96RI1); assay: Agonist activity at GST-tagged FXR LBD (187 to 472 residues) (unknown origin) assessed as FXR interaction with b-CPSSHSSLTERHKILHRLLQEGSPS-COOH by FRET assay relative to GW4064
T2 sequence (whole entry): T1 sequence (Q96RI1 whole entry)

Bile acid receptor [3] = molecular target: T1, Bile acid receptor; assay: Agonist activity at C-terminal Gal4-tagged human FXR (187 to 472 residues) expressed in HEK-293 cells co-expressing pFRluc by mammalian one hybrid assay; format: cell-based, HEK293
Method in brief: (§1)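 Transient transfection of HEK293 cells with Gal4 DBD–human FXR LBD (187–472) chimera under CMV promoter plus pFRluc Gal4-driven firefly luciferase reporter. Cells treated with serial compound dilutions. EC50 from at least three experiments; efficacy is extrapolated maximum signal of the dose-response, GW4064 set to 100%.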

[4] = molecular target: T2, Bile acid receptor (Homo sapiens); assay: Agonist activity at C-terminal Gal4-tagged human FXR (187 to 472 residues) expressed in HEK-293 cells co-expressing pFRluc by mammalian one hybrid assay relative to GW4064; format: cell-based; details: HEK293; method in brief: as §1
[5] = Permeability of the compound assessed as compound influx measured after 16 hrs by PAMPA assay; format: ADME
Method in brief: (§2)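 PAMPA, 16 h at rt. Flux = [C_acceptor/(C_donor + C_acceptor)] × 100 × 2. Membrane enrichment = C_membrane × 2/(C_acceptor + C_donor), membrane phase extracted into a volume equal to the acceptor or donor compartment.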

[6] = Permeability of the compound assessed as compound enrichment in membrane compartment measured after 16 hrs by PAMPA assay relative to control; format: ADME; method in brief: as §2
Mus musculus [7] = assay: Reduction in total cholesterol level in high fat diet enriched with cholesterol fed C57BL/6J mouse plasma at 10 mg/kg, po through gavage for 10 days measured after 4 hrs of final dosage relative to vehicle treated-control; format: functional, organism-based
Method in brief: (§3)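 C57BL/6J mice pre-fed and kept on high fat diet (60% kcal fat) with 1% (w/w) cholesterol; 10 mg/kg by oral gavage for 10 days. Plasma total cholesterol and triglycerides taken at sacrifice 4 h after final dose, expressed as % change versus vehicle group.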

[8] = Oral bioavailability in C57BL/6J mouse at 5 mg/kg; format: ADME, organism-based; details: in vivo
Method in brief: (§4)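 Mice dosed 5 mg/kg orally and 1 mg/kg intravenously; bioavailability from both arms, all other parameters (AUC, Cmax, T1/2, Cl/F, Vd/F) calculated from the oral arm.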

[9] = Half life in C57BL/6J mouse at 5 mg/kg, po and 1 mg/kg, iv; format: ADME, organism-based; details: in vivo; method in brief: as §4
[10] = Apparent oral clearance in C57BL/6J mouse at 5 mg/kg; format: ADME, organism-based; details: in vivo; method in brief: as §4
[11] = Apparent oral volume of distribution in C57BL/6J mouse at 5 mg/kg; format: ADME, organism-based; details: in vivo; method in brief: as §4
[12] = AUC in C57BL/6J mouse at 5 mg/kg, po and 1 mg/kg, iv; format: ADME, organism-based; details: in vivo; method in brief: as §4
[13] = Aqueous solubility of the compound; format: physicochemical; details: buffer
[14] = Cmax in C57BL/6J mouse at 5 mg/kg, po and 1 mg/kg, iv; format: ADME, organism-based; details: in vivo; method in brief: as §4
Mus musculus [15] = assay: Reduction in total triglyceride level in high fat diet enriched with cholesterol fed C57BL/6J mouse plasma at 10 mg/kg, po through gavage for 10 days measured after 4 hrs of final dosage relative to vehicle treated-control; format: functional, organism-based; method in brief: as §3

Structure (SMILES)	pEC50 (Bile acid receptor [1])	Efficacy [2]	pEC50 (Bile acid receptor [3])	Efficacy [4]	permeability [5]	fold change (FC) [6]	Activity (Mus musculus [7])	bioavailability [8]	half-life [9]	CL/F [10]	Vd/F [11]	AUC [12]	solubility [13]	Cmax [14]	Activity (Mus musculus [15])
CS(=O)(=O)NC(=O)c1ccc(C2CC2c2ccc(OCc3c(-c4c(Cl)cccc4Cl)noc3C3CC3)cc2Cl)cc1 (racemic)	7.05	100%	7.36	88%	–	–	–	–	–	–	–	–	–	–	–
O=C(O)c1cccc([C@H]2C[C@H](c3ccc(OCc4c(-c5c(Cl)cccc5Cl)noc4C4CC4)cc3Cl)C2)c1	7.62	100%	7.82	89%	0%	319	–	–	–	–	–	–	–	–	–
O=C(NCCS(=O)(=O)O)c1ccc(C2CC2c2ccc(OCc3c(-c4c(Cl)cccc4Cl)noc3C3CC3)cc2Cl)cc1 (racemic)	7.12	98%	5.86	34%	–	–	–	–	–	–	–	–	–	–	–
O=C(O)c1cccc(N2CC(O)(c3ccc(OCc4c(-c5c(Cl)cccc5Cl)noc4C4CC4)cc3Cl)C2)c1	7.27	97%	–	94%	27%	40	–	–	–	–	–	–	–	–	–
Cn1nc(C(=O)O)c2ccc([C@H]3C[C@](O)(c4ccc(OCc5c(-c6c(Cl)cccc6Cl)noc5C5CC5)cc4Cl)C3)cc21	7.72	99%	7.30	82%	–	–	–	–	–	–	–	–	–	–	–
O=C(O)c1ccc([C@H]2C[C@@H]2c2ccc(OCc3c(-c4c(Cl)cccc4Cl)noc3C3CC3)cc2Cl)cc1 [PX-102]	5.96	100%	6.73	71%	–	–	–	–	–	–	–	–	–	–	–
CC(C)n1nc(C(=O)O)cc1C1CC1c1ccc(OCc2c(-c3c(Cl)cccc3Cl)noc2C2CC2)cc1Cl (racemic)	8.15	102%	8.22	81%	29%	22	Active	11%	48 min	83 mL/min/kg	5.5 L/kg	110 ng·h/mL	158 µM (≈ 92.7 µg/mL)	160 ng/mL	Active
Cn1nc(C(=O)O)c2ccc(C3CC3c3ccc(OCc4c(-c5c(Cl)cccc5Cl)noc4C4CC4)cc3Cl)cc21 (racemic)	7.89	104%	7.85	84%	–	–	–	–	–	–	–	–	–	–	–
O=C(O)c1ccc([C@@H]2C[C@H]2c2ccc(OCc3c(-c4c(Cl)cccc4Cl)noc3C3CC3)cc2Cl)cc1	7.10	99%	7.33	89%	–	–	–	–	–	–	–	–	–	–	–
Clc1cc(OCc2c(-c3c(Cl)cccc3Cl)noc2C2CC2)ccc1C1CC1c1ccc(-c2nnn[nH]2)nc1 (stereo not given)	6.88	101%	6.95	79%	–	–	–	–	–	–	–	–	–	–	–
O=C(O)c1cccc([C@H]2C[C@](O)(c3ccc(OCc4c(-c5c(Cl)cccc5Cl)noc4C4CC4)cc3Cl)C2)c1	7.54	100%	7.60	79%	24%	27	Active	49%	36 min	4.7 mL/min/kg	0.3 L/kg	8600 ng·h/mL	–	9800 ng/mL	Active
CS(=O)(=O)NC(=O)c1ccc([C@@H]2C[C@H]2c2ccc(OCc3c(-c4c(Cl)cccc4Cl)noc3C3CC3)cc2Cl)cc1	7.32	94%	7.36	81%	–	–	–	–	–	–	–	–	–	–	–
O=C(O)c1ccc(C2CC2c2ccc(OCc3c(-c4c(Cl)cccc4Cl)noc3C3CC3)cc2Cl)cc1 (racemic)	6.88	100%	7.12	85%	14%	30	Active	44%	30 min	85 mL/min/kg	3.6 L/kg	430 ng·h/mL	–	280 ng/mL	Active
O=C(O)c1cccc([C@H]2C[C@@H](c3ccc(OCc4c(-c5c(Cl)cccc5Cl)noc4C4CC4)cc3Cl)C2)c1	7.11	99%	7.04	88%	–	–	–	–	–	–	–	–	–	–	–
O=C(O)c1ccc([C@H]2C[C@](O)(c3ccc(OCc4c(-c5c(Cl)cccc5Cl)noc4C4CC4)cc3Cl)C2)cc1	7.62	105%	7.20	71%	21%	9	–	41%	66 min	190 mL/min/kg	3.9 L/kg	180 ng·h/mL	192 µM (≈ 112 µg/mL)	96 ng/mL	–
CCO[C@]1(c2ccc(OCc3c(-c4c(Cl)cccc4Cl)noc3C3CC3)cc2Cl)C[C@H](c2cccc(C(=O)O)c2)C1	6.56	94%	6.66	89%	–	–	–	–	–	–	–	–	–	–	–
O=C(O)c1cccc([C@@H]2C[C@H]2c2ccc(OCc3c(-c4c(Cl)cccc4Cl)noc3C3CC3)cc2Cl)c1	7.74	100%	7.54	98%	–	–	inactive	–	–	–	–	–	–	–	inactive
CO[C@]1(c2ccc(OCc3c(-c4c(Cl)cccc4Cl)noc3C3CC3)cc2Cl)C[C@H](c2cccc(C(=O)O)c2)C1	7.10	93%	6.99	75%	–	–	–	–	–	–	–	–	–	–	–
O=C(O)c1cccc([C@H]2C[C@](OCCO)(c3ccc(OCc4c(-c5c(Cl)cccc5Cl)noc4C4CC4)cc3Cl)C2)c1	6.43	97%	6.42	68%	–	–	–	–	–	–	–	–	–	–	–
O=C(O)c1cccc([C@H]2C[C@@H]2c2ccc(OCc3c(-c4c(Cl)cccc4Cl)noc3C3CC3)cc2Cl)c1	6.66	101%	7.05	88%	–	–	–	–	–	–	–	–	–	–	–
O=C(O)CNC(=O)c1ccc(C2CC2c2ccc(OCc3c(-c4c(Cl)cccc4Cl)noc3C3CC3)cc2Cl)cc1 (racemic)	6.82	100%	6.68	58%	–	–	–	–	–	–	–	–	–	–	–
O=C(O)c1cncc(C2CC2c2ccc(OCc3c(-c4c(Cl)cccc4Cl)noc3C3CC3)cc2Cl)c1 (stereo not given)	8.00	103%	7.85	73%	–	–	–	–	–	–	–	–	165 µM (≈ 91.7 µg/mL)	–	–
O=C(O)c1ccc(C2CC2c2ccc(OCc3c(-c4c(Cl)cccc4Cl)noc3C3CC3)cc2Cl)cn1 (stereo not given)	7.18	101%	7.24	68%	–	–	–	–	–	–	–	–	–	–	–
CC(C)n1nc(C(=O)O)cc1[C@@H]1C[C@H]1c1ccc(OCc2c(-c3c(Cl)cccc3Cl)noc2C2CC2)cc1Cl	8.40	101%	8.40	79%	–	–	–	–	–	–	–	–	–	–	–
O=C(O)c1cccc(C2CC2c2ccc(OCc3c(-c4c(Cl)cccc4Cl)noc3C3CC3)cc2Cl)c1 (racemic)	7.49	102%	7.47	87%	17%	33	–	53%	60 min	55 mL/min/kg	4.7 L/kg	800 ng·h/mL	20 µM (≈ 11.1 µg/mL)	1060 ng/mL	–
